Data as given in ChEMBL document CHEMBL1212770, “Molecular and biochemical characterization of the natural chromosome-encoded class A beta-lactamase from Pseudomonas luteola” (Antimicrob Agents Chemother, 2010).
Values after ≈ are worked out from the molar mass of the structure shown. Active and inactive are the calls of the source. No cut-off for these calls is given here.

Legend:
Pseudomonas luteola [1] = test: Antimicrobial activity against Pseudomonas luteola by Etest method; assay type: functional
Escherichia coli [2] = test: Antimicrobial activity against Escherichia coli DH10B transfected with pBK-L3 expressing blaLUT-1 by Etest method; assay type: functional; conditions: K-12 DH10B
Pseudomonas luteola [3] = test: Antimicrobial activity against Pseudomonas luteola expressing blaLUT-2 to blaLUT-6 by Etest method; assay type: functional
Pseudomonas luteola [4] = test: Antimicrobial activity against Pseudomonas luteola LAM expressing blaLUT-1 by Etest method; assay type: functional
Escherichia coli [5] = test: Antimicrobial activity against Escherichia coli DH10B by Etest method in presence of 4 ug/ml Tazobactam; assay type: functional; conditions: K-12 DH10B
Escherichia coli [6] = test: Antimicrobial activity against Escherichia coli DH10B by Etest method; assay type: functional; conditions: K-12 DH10B
Escherichia coli [7] = test: Antimicrobial activity against Escherichia coli DH10B transfected with pBK-L3 expressing blaLUT-1 by Etest method in presence of 4 ug/ml Tazobactam; assay type: functional; conditions: K-12 DH10B
Pseudomonas luteola [8] = test: Antimicrobial activity against Pseudomonas luteola LAM expressing blaLUT-1 by Etest method in presence of 4 ug/ml Tazobactam; assay type: functional
Pseudomonas luteola [9] = test: Antimicrobial activity against Pseudomonas luteola expressing blaLUT-2 to blaLUT-6 by Etest method in presence of 4 ug/ml Tazobactam; assay type: functional
Pseudomonas luteola [10] = test: Antimicrobial activity against Pseudomonas luteola by disk diffusion method; assay type: functional
Procedure, shortened: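 Disk diffusion panel of 32 antimicrobial drugs tested on P. luteola clinical isolates and the type strain. Isolates were identified by API-20 NE and by sequencing of PCR-amplified rrs and rpoB.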

Escherichia coli [11] = test: microbe, parasite or virus in culture; conditions: K-12 DH10B
Pseudomonas luteola [12] = test: Antimicrobial activity against Pseudomonas luteola expressing blaLUT-2 to blaLUT-6 by Etest method in presence of 4 ug/ml clavulanic acid; assay type: functional
Escherichia coli [13] = test: Antimicrobial activity against Escherichia coli DH10B by Etest method in presence of 4 ug/ml clavulanic acid; assay type: functional; conditions: K-12 DH10B
Pseudomonas luteola [14] = test: Antimicrobial activity against Pseudomonas luteola LAM expressing blaLUT-1 by Etest method in presence of 4 ug/ml clavulanic acid; assay type: functional
Escherichia coli [15] = test: Antimicrobial activity against Escherichia coli DH10B transfected with pBK-L3 expressing blaLUT-1 by Etest method in presence of 2 ug/ml clavulanic acid; assay type: functional; conditions: K-12 DH10B
Pseudomonas luteola [16] = test: Antimicrobial activity against Pseudomonas luteola expressing blaLUT-2 to blaLUT-6 by Etest method in presence of 2 ug/ml clavulanic acid; assay type: functional
Escherichia coli [17] = test: Antimicrobial activity against Escherichia coli DH10B by Etest method in presence of 2 ug/ml clavulanic acid; assay type: functional; conditions: K-12 DH10B
Pseudomonas luteola [18] = test: Antimicrobial activity against Pseudomonas luteola LAM expressing blaLUT-1 by Etest method in presence of 2 ug/ml clavulanic acid; assay type: functional
[19] = substrate: CC1(C)S[C@@H]2[C@H](NC(=O)Cc3ccccc3)C(=O)N2[C@H]1C(=O)O; test: (§1) Ratio of kcat/Km for Pseudomonas luteola LAM Beta-lactamase LUT-1
Procedure, shortened: (§2)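 LUT-1 was purified from E. coli DH5α(pBK-L3) grown for 18 h at 37°C in 2× yeast-tryptone broth with kanamycin 20 μg/ml and amoxicillin 32 μg/ml. Purification used Q Sepharose ion exchange, then Superose 12 gel filtration, with purity checked by SDS-PAGE. Km and kcat were determined by a computerized microacidimetric method, each three times, with coefficients of variation not exceeding 15%.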

[20] = substrate: CO/N=C(\C(=O)N[C@@H]1C(=O)N2C(C(=O)O)=C(COC(C)=O)CS[C@H]12)c1csc(N)n1; test: as §1; procedure, shortened: as §2
[21] = substrate: CCN1CCN(C(=O)N[C@@H](C(=O)N[C@@H]2C(=O)N3[C@@H]2SC(C)(C)[C@@H]3C(=O)O)c2ccccc2)C(=O)C1=O; test: as §1; procedure, shortened: as §2
[22] = substrate: CC1(C)S[C@@H]2[C@H](NC(=O)[C@H](C(=O)O)c3ccsc3)C(=O)N2[C@H]1C(=O)O; test: as §1; procedure, shortened: as §2
[23] = substrate: CC(C)(O/N=C(\C(=O)N[C@@H]1C(=O)N2C(C(=O)[O-])=C(C[n+]3ccccc3)CS[C@H]12)c1csc(N)n1)C(=O)O; test: as §1; procedure, shortened: as §2
[24] = substrate: CO/N=C(\C(=O)N[C@@H]1C(=O)N2C(C(=O)O)=C(COC(N)=O)CS[C@H]12)c1ccco1; test: as §1; procedure, shortened: as §2
[25] = substrate: CC1(C)S[C@@H]2[C@H](NC(=O)[C@H](N)c3ccc(O)cc3)C(=O)N2[C@H]1C(=O)O; test: as §1; procedure, shortened: as §2
[26] = substrate: CC(=O)OCC1=C(C(=O)O)N2C(=O)[C@@H](NC(=O)Cc3cccs3)[C@H]2SC1; test: as §1; procedure, shortened: as §2
[27] = substrate: C[C@H]1[C@H](NC(=O)/C(=N\OC(C)(C)C(=O)O)c2csc(N)n2)C(=O)N1S(=O)(=O)O; test: as §1; procedure, shortened: as §2
[28] = substrate: CC1(C)S[C@@H]2[C@H](NC(=O)Cc3ccccc3)C(=O)N2[C@H]1C(=O)O; test: (§3) Activity of Pseudomonas luteola LAM Beta-lactamase LUT-1; procedure, shortened: as §2
[29] = substrate: CO/N=C(\C(=O)N[C@@H]1C(=O)N2C(C(=O)O)=C(COC(C)=O)CS[C@H]12)c1csc(N)n1; test: as §3; procedure, shortened: as §2
[30] = substrate: CCN1CCN(C(=O)N[C@@H](C(=O)N[C@@H]2C(=O)N3[C@@H]2SC(C)(C)[C@@H]3C(=O)O)c2ccccc2)C(=O)C1=O; test: as §3; procedure, shortened: as §2
[31] = substrate: CC1(C)S[C@@H]2[C@H](NC(=O)[C@H](C(=O)O)c3ccsc3)C(=O)N2[C@H]1C(=O)O; test: as §3; procedure, shortened: as §2
[32] = substrate: CC(C)(O/N=C(\C(=O)N[C@@H]1C(=O)N2C(C(=O)[O-])=C(C[n+]3ccccc3)CS[C@H]12)c1csc(N)n1)C(=O)O; test: as §3; procedure, shortened: as §2
[33] = substrate: CO/N=C(\C(=O)N[C@@H]1C(=O)N2C(C(=O)O)=C(COC(N)=O)CS[C@H]12)c1ccco1; test: as §3; procedure, shortened: as §2
[34] = substrate: CC1(C)S[C@@H]2[C@H](NC(=O)[C@H](N)c3ccc(O)cc3)C(=O)N2[C@H]1C(=O)O; test: as §3; procedure, shortened: as §2
[35] = substrate: CC(=O)OCC1=C(C(=O)O)N2C(=O)[C@@H](NC(=O)Cc3cccs3)[C@H]2SC1; test: as §3; procedure, shortened: as §2
[36] = substrate: C[C@H]1[C@H](NC(=O)/C(=N\OC(C)(C)C(=O)O)c2csc(N)n2)C(=O)N1S(=O)(=O)O; test: as §3; procedure, shortened: as §2

O=C(O)c1cn(C2CC2)c2cc(N3CCNCC3)c(F)cc2c1=O [CIPROFLOXACIN]
MIC (Pseudomonas luteola [1]): 0.032 µg/mL (≈ 0.0966 µM)

CO/N=C(\C(=O)N[C@@H]1C(=O)N2C(C(=O)[O-])=C(C[N+]3(C)CCCC3)CS[C@H]12)c1csc(N)n1
MIC (Escherichia coli [2]): 0.5 µg/mL (≈ 1.04 µM)
MIC (Pseudomonas luteola [3]): 1 µg/mL (≈ 2.08 µM)
MIC (Pseudomonas luteola [4]): 0.5 µg/mL (≈ 1.04 µM)

CCN1CCN(C(=O)N[C@@H](C(=O)N[C@@H]2C(=O)N3[C@@H]2SC(C)(C)[C@@H]3C(=O)O)c2ccccc2)C(=O)C1=O [PIPERACILLIN]
MIC (Escherichia coli [5]): 1 µg/mL
MIC (Escherichia coli [6]): 1 µg/mL (≈ 1.93 µM)
MIC (Escherichia coli [2]): 8 µg/mL (≈ 15.5 µM)
MIC (Escherichia coli [7]): 1 µg/mL
MIC (Pseudomonas luteola [8]): 1 µg/mL
MIC (Pseudomonas luteola [3]): 2 µg/mL (≈ 3.86 µM)
MIC (Pseudomonas luteola [4]): 2 µg/mL (≈ 3.86 µM)
MIC (Pseudomonas luteola [9]): 1 µg/mL

CCn1cc(C(=O)O)c(=O)c2ccc(C)nc21 [NALIDIXIC ACID]
Activity (Pseudomonas luteola [10]): inactive
MIC (Pseudomonas luteola [1]): 16 µg/mL (≈ 68.9 µM)

O=C(N[C@H](CO)[C@H](O)c1ccc([N+](=O)[O-])cc1)C(Cl)Cl
Activity (Pseudomonas luteola [4]): inactive

CC(C)(O/N=C(\C(=O)N[C@@H]1C(=O)N2C(C(=O)[O-])=C(C[n+]3ccccc3)CS[C@H]12)c1csc(N)n1)C(=O)O [CEFTAZIDIME]
MIC (Escherichia coli [11]): 0.5 µg/mL (≈ 0.915 µM)
MIC (Escherichia coli [6]): 0.125 µg/mL (≈ 0.229 µM)
MIC (Escherichia coli [2]): 1 µg/mL (≈ 1.83 µM)
MIC (Pseudomonas luteola [12]): 0.25 µg/mL
MIC (Pseudomonas luteola [3]): 0.5 µg/mL (≈ 0.915 µM)
MIC (Escherichia coli [13]): 0.25 µg/mL
MIC (Pseudomonas luteola [14]): 0.25 µg/mL
MIC (Pseudomonas luteola [4]): 0.5 µg/mL (≈ 0.915 µM)

CC1(C)S[C@@H]2[C@H](NC(=O)[C@H](C(=O)O)c3ccsc3)C(=O)N2[C@H]1C(=O)O [TICARCILLIN]
MIC (Escherichia coli [15]): 16 µg/mL
MIC (Escherichia coli [6]): 2 µg/mL (≈ 5.2 µM)
MIC (Escherichia coli [2]): 256 µg/mL (≈ 666 µM)
MIC (Pseudomonas luteola [16]): 2 µg/mL
MIC (Escherichia coli [17]): 2 µg/mL
MIC (Pseudomonas luteola [3]): 8 µg/mL (≈ 20.8 µM)
MIC (Pseudomonas luteola [4]): 8 µg/mL (≈ 20.8 µM)
MIC (Pseudomonas luteola [18]): 4 µg/mL

B1: Beta-lactamase (Pseudomonas luteola), Q670S6 (protein)
chain: MNVILNRRTFLLASAVVSASYSLGTLAGANRDDASFQDRLAKLEQQLNGRLGVCAIDTANGAQLGYRANERFAMNSTFKVMLASAFLARSQDEPGLLEERLTYTRADLVTYSPVTEKHVSTGMTVAELCAAGIQYSDNTAANVLMKKLGGPEAVTAFARSIGDTHFRLDRWETELNSAIPGDPRDTSTPQAMAMSLQRLALGDMLAADKQHQLQAWLKGNTTGGKRIRAGVPAGWQVGDKTGTGDYGSANDVAILWPPRRAPVVLALYSALENQQAEARNDVLADAARIVAEWVTG
kcat/Km [19]: 3.87e+06 M⁻¹ s⁻¹
kcat/Km [20]: 5.25e+06 M⁻¹ s⁻¹
kcat/Km [21]: 1.14e+06 M⁻¹ s⁻¹
kcat/Km [22]: 360000 M⁻¹ s⁻¹
kcat/Km [23]: 40000 M⁻¹ s⁻¹
kcat/Km [24]: 1.19e+07 M⁻¹ s⁻¹
kcat/Km [25]: 1.05e+06 M⁻¹ s⁻¹
kcat/Km [26]: 2.59e+07 M⁻¹ s⁻¹
kcat/Km [27]: 40000 M⁻¹ s⁻¹
Km [28]: 8 µM
kcat [28]: 31 s⁻¹
Km [29]: 86 µM
kcat [29]: 452 s⁻¹
Km [30]: 7 µM
kcat [30]: 8 s⁻¹
Km [31]: 14 µM
kcat [31]: 5 s⁻¹
Km [32]: 35 µM
kcat [32]: 1.3 s⁻¹
Km [33]: 24 µM
kcat [33]: 286 s⁻¹
Km [34]: 20 µM
kcat [34]: 21 s⁻¹
Km [35]: 21 µM
kcat [35]: 543 s⁻¹
Km [36]: 40 µM
kcat [36]: 1.5 s⁻¹
